The full list was thinned out, with hits kept by preference.
A1 apoptosis 2: A1 inhibitors via caspase activation, primary screen, cell-based, luminescence, HTS, two replicates; MEF A1-2A-BIM cells, caspase-Glo luminescence, 3 h; percent of clofoctol response, DMSO zero; caspase activation, % (test concentration not listed); 24,000 tested, under 10 active; AID 2465, 2010; in the data active = caspase activation above about 5.9%
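Material: mouse embryonic fibroblasts co-expressing A1 and BIM (A1-2A-BIM), primed for A1 dependence / Quantity: 2500 cells/well / Buffer or medium: RPMI-1640 growth medium with 10% FBS / Doses: 50 nL compound per well, pinned / Schedule: 3 h compound exposure at 37 °C / Signal: Caspase-Glo luminescence (DEVD substrate) / Measure: Caspase-3/7 activation, seen as rise in luminescence signal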
T cruzi HTS: inhibitors of intracellular Trypanosoma cruzi, primary screen, cell-based, plate reader, single point, set 2; intracellular Trypanosoma cruzi in host cells; activity score (inhibition), % at 5.01 µM; actives 4.9% (n = 22,000); in the data active = activity score above about 55%;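 note: parasites and compound incubated about four days before reading; 0% = median of neutral control wells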
INS-1E ATP HTS: protection of INS-1E cells from cytokine death, primary screen, ATP luminescence, single point. INS-1E cytokine-induced death, 48 h; normalised: neutral wells 0, positive control 100. protection from cytokine-induced ATP loss, % at 10 µM. actives 0.1% (n = 20,000). AID 488910, 2010;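 active = mean replicate protection from cytokine-induced ATP loss at least 50% and at least 75% of replicates each reaching 50%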
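Assay system – rat INS-1E insulinoma cell line · Quantity – 8000 cells per well · Buffer or medium – RPMI without phenol red, 5% FBS · Schedule – 48 h co-treatment, 10 min post-lysis read · Technique – luminescent ATP assay (CellTiter-Glo)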
The depositor's hits bear a star.

C[C@@H]1CN([C@H](C)CO)C(=O)Cc2cc(NC(=O)Nc3ccc4c(c3)OCO4)ccc2O[C@H]1CN(C)Cc1ccccc1 was read as A1 apoptosis 2 -1, T cruzi HTS -15 and INS-1E ATP HTS -8.
Screening C[C@H](CO)N1C[C@H](C)[C@@H](CN(C)S(=O)(=O)c2ccc(Cl)cc2)Oc2ccc(NS(=O)(=O)c3ccc(Cl)cc3)cc2C1=O returned A1 apoptosis 2 -1, T cruzi HTS 39 and INS-1E ATP HTS -5.
C[C@@H]1CCCCO[C@@H](CN(C)Cc2ccc3c(c2)OCO3)[C@@H](C)CN([C@H](C)CO)C(=O)c2cc(NC(=O)Nc3ccc(C(F)(F)F)cc3)ccc2O1 was read as T cruzi HTS 65* and INS-1E ATP HTS -16.
C[C@@H]1CN([C@H](C)CO)C(=O)c2cc(NC(=O)CCCN(C)C)ccc2O[C@H]1CN(C)S(=O)(=O)c1ccccc1 was read as T cruzi HTS -10 and INS-1E ATP HTS 2.
For C[C@@H]1CN([C@H](C)CO)C(=O)c2cc(NC(=O)Nc3ccc(C(F)(F)F)cc3)ccc2O[C@H]1CN(C)Cc1ccc(C(=O)Nc2ccccc2N)cc1 the results were A1 apoptosis 2 0, T cruzi HTS 57* and INS-1E ATP HTS -13.
COc1ccc(CN(C)C[C@@H]2Oc3ccc(NS(=O)(=O)c4ccc(Cl)cc4)cc3CC(=O)N([C@H](C)CO)C[C@H]2C)cc1 was read as A1 apoptosis 2 -1, T cruzi HTS 68* and INS-1E ATP HTS 0.
C[C@@H]1CN([C@H](C)CO)C(=O)c2cccc(NC(=O)NC3CCCCC3)c2O[C@H]1CN(C)Cc1ccccc1 was read as A1 apoptosis 2 -2, T cruzi HTS 23 and INS-1E ATP HTS 8.
For COc1ccc(S(=O)(=O)Nc2ccc3c(c2)C(=O)N([C@H](C)CO)C[C@H](C)[C@H](CN(C)Cc2ccccc2)OCCCC[C@H](C)O3)cc1 the results were A1 apoptosis 2 0.
Screening C[C@@H]1CN([C@H](C)CO)C(=O)Cc2cc(NC(=O)Cc3ccccc3)ccc2O[C@@H]1CN(C)Cc1ccc(-c2ccccc2)cc1 returned A1 apoptosis 2 1, T cruzi HTS 72* and INS-1E ATP HTS -62.
`C[C@@H]1CCCCO[C@H](CN(C)C(=O)Nc2cccc3ccccc23)[C@@H](C)CN([C@H](C)CO)C(=O)c2cc(N(C)C)ccc2O1` gave A1 apoptosis 2 0, T cruzi HTS -1 and INS-1E ATP HTS -1.
For C[C@H](CO)N1C[C@H](C)[C@@H](CN(C)Cc2ccc(C(F)(F)F)cc2)Oc2ccc(NC(=O)Cc3cn(C)c4ccccc34)cc2CC1=O the results were A1 apoptosis 2 0.
`COc1ccc([Si](C)(C)[C@H]2[C@H](CCO)O[C@@]3(C(=O)N(c4ccccc4)c4ccccc43)[C@@H]2C)cc1` gave A1 apoptosis 2 -1.
C[C@H]1CN([C@@H](C)CO)C(=O)c2cccc(NC(=O)c3ccc(-c4nccs4)cc3)c2O[C@H]1CN(C)Cc1ccc(C(=O)Nc2ccccc2N)cc1 was read as A1 apoptosis 2 -3, T cruzi HTS 71* and INS-1E ATP HTS -15.
For C[C@@H]1CCCCO[C@@H](CN(C)Cc2ccc(Cl)c(Cl)c2)[C@@H](C)CN([C@H](C)CO)C(=O)c2cc(NC(=O)Nc3ccc(C(F)(F)F)cc3)ccc2O1 the results were T cruzi HTS 76* and INS-1E ATP HTS -18.
C[C@H](CO)N1C[C@H](C)[C@@H](CN(C)C(=O)NC2CCCCC2)Oc2ccc(NC(=O)Nc3ccc(C(F)(F)F)cc3)cc2CC1=O was read as A1 apoptosis 2 -1.
C[C@@H]1CCCCO[C@@H](CN(C)S(=O)(=O)c2ccccc2)[C@@H](C)CN([C@H](C)CO)C(=O)c2cc(NC(=O)Nc3ccc(C(F)(F)F)cc3)ccc2O1 was read as A1 apoptosis 2 0, T cruzi HTS 69* and INS-1E ATP HTS -13.
`C[C@H]1CN([C@@H](C)CO)C(=O)Cc2cc(NC(=O)Nc3ccc(C(F)(F)F)cc3)ccc2O[C@H]1CN(C)C(=O)Nc1ccccc1` gave A1 apoptosis 2 -1, T cruzi HTS -22 and INS-1E ATP HTS -3.
Screening C[C@H]1CN([C@@H](C)CO)C(=O)c2cccc(N(C)C)c2O[C@@H]1CN(C)Cc1ccccc1 returned A1 apoptosis 2 -1, T cruzi HTS -12 and INS-1E ATP HTS 1.
